Data as given in ChEMBL document CHEMBL1132218, “3-Amino-5-phenoxythiophenes: syntheses and structure-function studies of a novel class of inhibitors of cellular L-triiodothyronine uptake” (J Med Chem, 1999).

Key:
HepG2 = assay: Compound was tested for inhibition of L-T3 (triiodothyronine) uptake in human HepG2 hepatoma cells at 10e-5 M; format: functional
How it was run: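 HepG2 cells kept in DMEM with 10% FCS at 37 °C, grown to confluence (2×10⁶ cells/well), then serum-free overnight. Incubated 2 min at 37 °C in DMEM with 10^-11 M [¹²⁵I]-L-T₃; solvent-matched controls; nondisplaceable uptake from duplicates with 10^-5 M unlabeled L-T₃. Five PBS (pH 7.4) washes at room temperature, 0.1 M NaOH harvest, cell-associated radioactivity counted.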

[1] = Partition coefficient (logP); format: physicochemical; conditions: octanol/water
How it was run: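 Octanol–water partition coefficient calculated computationally, not measured experimentally.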

logP [1]	Structure (SMILES)	inhibition at 10 µM (HepG2) [%]
3.66	COC(=O)c1sc(Oc2ccccc2)c(C#N)c1N	41
4.16	COC(=O)c1sc(Oc2cccc(C)c2)c(C#N)c1N	19
2.19	N#Cc1c(Oc2ccccc2)sc(C(N)=O)c1N	14
3.04	Cc1cccc(Oc2sc(C#N)c(N)c2C#N)c1	26
4.53	N#Cc1c(Oc2ccccc2)sc(C(=O)c2ccc([N+](=O)[O-])cc2)c1N	18
3.61	COC(=O)c1sc(Oc2cccc(C)c2)c(C(N)=O)c1N	40
4.75	N#Cc1c(Oc2ccccc2)sc(C(=O)c2ccccc2)c1N	61
3.6	NC(=O)c1c(Oc2ccccc2)sc(C(=O)c2ccccc2)c1N	60
2.54	N#Cc1sc(Oc2ccccc2)c(C#N)c1N	21
3.11	COC(=O)c1sc(Oc2ccccc2)c(C(N)=O)c1N	26
5.03	Cc1cccc(Oc2sc(C(=O)c3ccc([N+](=O)[O-])cc3)c(N)c2C#N)c1	16
5.25	Cc1cccc(Oc2sc(C(=O)c3ccccc3)c(N)c2C#N)c1	57
2.69	Cc1cccc(Oc2sc(C(N)=O)c(N)c2C#N)c1	23
